Data taken from ChEMBL document CHEMBL1127071, “Structure-activity relationships of C-terminal endothelin hexapeptide antagonists” (J Med Chem, 1993).
pEC50, pIC50: −log10 of the molar value. Where a SMILES comes first, the peptide text is derived from it. [ ]: non-standard residue; d: D form. dDip = N[C@@H](C(=O)O)C(c1ccccc1)c1ccccc1; Orn = NCCC[C@H](N)C(=O)O

Assays:
[1] = target: T1, Endothelin receptor type B (Rattus norvegicus, UniProt P21451); experiment: Effective concentration against Endothelin B receptor from rat cerebellum; format: tissue-based
T1 sequence (P21451 whole entry): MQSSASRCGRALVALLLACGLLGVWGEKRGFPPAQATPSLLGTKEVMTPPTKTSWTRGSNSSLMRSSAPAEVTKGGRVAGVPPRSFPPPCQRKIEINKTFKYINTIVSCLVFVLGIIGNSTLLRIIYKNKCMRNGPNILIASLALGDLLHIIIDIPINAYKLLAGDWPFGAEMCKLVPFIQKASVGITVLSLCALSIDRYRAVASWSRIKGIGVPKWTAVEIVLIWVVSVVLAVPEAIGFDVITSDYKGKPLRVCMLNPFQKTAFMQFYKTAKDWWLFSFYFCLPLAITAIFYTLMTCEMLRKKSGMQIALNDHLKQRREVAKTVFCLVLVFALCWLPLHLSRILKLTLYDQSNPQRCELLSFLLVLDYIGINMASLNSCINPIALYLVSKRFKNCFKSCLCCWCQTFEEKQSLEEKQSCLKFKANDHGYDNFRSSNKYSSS
Outline: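 Competition binding of 30 pM [125I]-ET-1 (2,000 Ci/mmol) to 5 µg membranes: rabbit renal artery vascular smooth muscle (ETA) or adult rat cerebellum (ETB). Buffer is 20 mM Tris, 2 mM EDTA, 100 µM PMSF and 100 µM bacitracin, pH 7.4, 37 °C, 2 h. Reaction stopped by GF/B filtration. Nonspecific binding measured with 100 nM ET-1. Triplicate points; IC50 from a one-site nonlinear fit.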

[2] = species on record: Oryctolagus cuniculus; experiment: Effective concentration against ET-1 stimulated arachidonic acid release in rabbit renal artery vascular smooth muscle cells; format: functional
Outline: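 Confluent rabbit renal artery smooth muscle cells loaded 18 h at 37 °C with 0.25 µCi/mL [3H]arachidonic acid in DME/F12 with 0.5% FCS. Cells washed in Hank's/10 mM HEPES/fatty acid-free BSA buffer with three 5-min incubations. Then exposed 30 min to test compound (1 nM to 1 µM) plus 0.3 nM ET-1. Released [3H] counted by liquid scintillation; IC50 determined.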

[3] = target: T2, Endothelin receptor (Rattus norvegicus, UniProt P26684+P21451); experiment: Binding affinity against Endothelin receptor from rat heart ventricle; format: protein assay
T2 sequence (P26684 whole entry): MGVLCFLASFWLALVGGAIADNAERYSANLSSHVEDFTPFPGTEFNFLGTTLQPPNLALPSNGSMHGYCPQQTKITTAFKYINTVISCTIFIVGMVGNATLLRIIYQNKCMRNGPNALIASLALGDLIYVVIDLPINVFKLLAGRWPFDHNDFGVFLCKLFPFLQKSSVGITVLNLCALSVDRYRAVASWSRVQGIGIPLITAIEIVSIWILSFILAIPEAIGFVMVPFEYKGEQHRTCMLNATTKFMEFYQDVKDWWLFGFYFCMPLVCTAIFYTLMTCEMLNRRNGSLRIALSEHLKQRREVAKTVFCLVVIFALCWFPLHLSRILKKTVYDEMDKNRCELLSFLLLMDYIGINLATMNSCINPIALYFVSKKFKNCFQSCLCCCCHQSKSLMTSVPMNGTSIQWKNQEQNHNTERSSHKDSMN
T2 sequence (P21451 whole entry): T1 sequence (P21451 whole entry)

[4] = species on record: Rattus norvegicus; experiment: Inhibition of ET-1 stimulated inositol phosphate accumulation in rat fibroblast; format: functional, organism-based
Outline: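 Rat skin fibroblasts prelabelled with [3H]inositol; ET-1-stimulated accumulation of total [3H]inositol phosphates in presence of Li+, measured by anion-exchange chromatography.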

With `CC[C@H](C)[C@H](NC(=O)[C@H](CC(=O)O)NC(=O)[C@H](CC(C)C)NC(=O)[C@H](NC(C)=O)C(c1ccccc1)c1ccccc1)C(=O)N[C@H](C(=O)N[C@@H](Cc1c[nH]c2ccccc12)C(=O)O)C(C)C` (Ac-[dDip]LDIVW-OH) the pEC50 [1] was 5.22 and the pEC50 [2] was 5.59.
With `CC[C@H](C)[C@H](NC(=O)[C@H](CC(=O)O)NC(=O)[C@H](CC(C)C)NC(=O)[C@H](N)C(c1ccccc1)c1ccccc1)C(=O)N[C@H](C(=O)N[C@@H](Cc1c[nH]c2ccccc12)C(=O)O)[C@@H](C)CC` (H-[dDip]LDIIW-OH) the pEC50 [1] was 5.72.
For `CC[C@@H](C)[C@@H](NC(=O)[C@@H](NC(=O)[C@H](CC(=O)O)NC(=O)[C@H](CC(C)C)NC(=O)[C@H](Cc1c[nH]cn1)NC(C)=O)[C@@H](C)CC)C(=O)N[C@@H](Cc1c[nH]c2ccccc12)C(=O)O`, the IC50 [3] was 16900 nM and the pIC50 [4] was < 4.00.
For `CC[C@H](C)[C@H](NC(=O)[C@H](CC(=O)O)NC(=O)[C@H](CC(C)C)NC(=O)[C@H](Cc1c[nH]cn1)NC(C)=O)C(=O)N[C@H](C(=O)N[C@@H](Cc1c[nH]c2ccccc12)C(=O)O)[C@@H](C)CC`, the IC50 [3] was 58000 nM and the pIC50 [4] was 4.30.
Molecule `CC[C@H](C)[C@H](NC(=O)[C@H](CC(=O)O)NC(=O)[C@H](CCCN)NC(=O)[C@H](NC(C)=O)C(c1ccccc1)c1ccccc1)C(=O)N[C@H](C(=O)N[C@@H](Cc1c[nH]c2ccccc12)C(=O)O)[C@@H](C)CC` (Ac-[dDip][Orn]DIIW-OH) has a pEC50 [1] of 6.82 and a pEC50 [2] of 7.52.
With `CC[C@H](C)[C@H](NC(=O)[C@@H](NC(=O)[C@H](CC(=O)O)NC(=O)[C@H](CC(C)C)NC(=O)[C@H](NC(C)=O)C(c1ccccc1)c1ccccc1)C(C)C)C(=O)N[C@@H](Cc1c[nH]c2ccccc12)C(=O)O` (Ac-[dDip]LDVIW-OH) the pEC50 [1] was 7.30 and the pEC50 [2] was 7.54.
`CC[C@H](C)[C@H](NC(=O)[C@H](CC(=O)O)NC(=O)[C@H](CC(C)C)NC(=O)[C@H](NC(C)=O)C(c1ccccc1)c1ccccc1)C(=O)N[C@H](C(=O)N[C@@H](Cc1ccc(O)cc1)C(=O)O)[C@@H](C)CC` (Ac-[dDip]LDIIY-OH) showed a pEC50 [1] of 5.21 and a pEC50 [2] of 5.37.
With `CC[C@H](C)[C@H](NC(=O)[C@H](CC(=O)O)NC(=O)[C@H](CCC(=O)O)NC(=O)[C@H](NC(C)=O)C(c1ccccc1)c1ccccc1)C(=O)N[C@H](C(=O)N[C@@H](Cc1c[nH]c2ccccc12)C(=O)O)[C@@H](C)CC` (Ac-[dDip]EDIIW-OH) the pEC50 [1] was 7.28 and the pEC50 [2] was 6.89.
In the case of `CC[C@H](C)[C@H](NC(=O)[C@@H](NC(=O)[C@@H](CC(=O)O)NC(=O)[C@H](CC(C)C)NC(=O)[C@H](Cc1c[nH]cn1)NC(C)=O)[C@@H](C)CC)C(=O)N[C@@H](Cc1c[nH]c2ccccc12)C(=O)O`, the IC50 [3] was 37000 nM and the pIC50 [4] was < 4.30.
With `CC[C@H](C)[C@H](NC(=O)[C@H](Cc1ccccc1)NC(=O)[C@H](CC(C)C)NC(=O)[C@H](NC(C)=O)C(c1ccccc1)c1ccccc1)C(=O)N[C@H](C(=O)N[C@@H](Cc1c[nH]c2ccccc12)C(=O)O)[C@@H](C)CC` (Ac-[dDip]LFIIW-OH) the pEC50 [1] was 7.22 and the pEC50 [2] was 5.89.
